Source: ChEMBL document CHEMBL4689842, “EUbOPEN Chemogenomics Library wave 1” (2021)

Assays:
Assay type in all cases: toxicity, cell-based
Fibroblast = experiment: Multiplex assay against human fibroblast
Outline: (§1)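 Four dyes were applied at seeding to live cells: Hoechst33342, BioTracker Green Microtubule Cytoskeleton Dye, MitoTracker Red and Annexin V Alexa Fluor 680. Imaging after compound addition used a CQ1 microscope at 37°C and 5% CO2. CellPathfinder machine-learning gating then sorted cells into Hoechst high-intensity objects or normal cells, normal cells into healthy, pyknosed or fragmented nuclei, and pyknosed cells into mitotic or apoptotic, with tubulin, mitochondrial-mass and membrane-permeability phenotypes given as per cents of healthy-nucleus cells.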

HEK-293T = experiment: Multiplex assay against HEK293T; conditions: human; outline: as §1
U2OS = experiment: Multiplex assay against U2OS; conditions: human; outline: as §1
[1] = 12 h, 1 µM, compound concentration 1 uM, replicate 1
[2] = 12 h, 1 µM, compound concentration 1 uM, replicate 2
[3] = 12 h, 10 µM, compound concentration 10 uM, replicate 1
[4] = 12 h, 10 µM, compound concentration 10 uM, replicate 2
[5] = 24 h, 1 µM, compound concentration 1 uM, replicate 1
[6] = 24 h, 1 µM, compound concentration 1 uM, replicate 2
[7] = 24 h, 10 µM, compound concentration 10 uM, replicate 1
[8] = 24 h, 10 µM, compound concentration 10 uM, replicate 2
[9] = 48 h, 1 µM, compound concentration 1 uM, replicate 1
[10] = 48 h, 1 µM, compound concentration 1 uM, replicate 2
[11] = 48 h, 10 µM, compound concentration 10 uM, replicate 1
[12] = 48 h, 10 µM, compound concentration 10 uM, replicate 2

## CC(C)C[C@H](NC(=O)[C@H](Cc1ccccc1)NC(=O)CNC(=O)CNC(=O)[C@@H](N)Cc1ccc(O)cc1)C(=O)O [ENKEPHALIN]
Fibroblast; [1]
  Population Apoptotic (%): 68%
  Population Healthy Nuclei (%): 53%
  Population Membrane Permeable-Phenotype (%): 26%
  Population Mitotic Cells (%): 31%
  Population Pyknosed Nuclei (%): 20%
  Population Tubulin-Different-Phenotype (%): 57%
  Total Cell Count: 95
Fibroblast; [2]
  Population Healthy Nuclei (%): 82%
  Population Pyknosed Nuclei (%): 5%
  Population Tubulin-Different-Phenotype (%): 34%
  Total Cell Count: 70
Fibroblast; [3]
  Population Apoptotic (%): 76%
  Population Healthy Nuclei (%): 39%
  Population Membrane Permeable-Phenotype (%): 27%
  Population Mitotic Cells (%): 23%
  Population Pyknosed Nuclei (%): 32%
  Total Cell Count: 130
Fibroblast; [4]
  Population Healthy Nuclei (%): 86%
  Population Tubulin-Different-Phenotype (%): 11%
  Total Cell Count: 62
Fibroblast; [5]
  Population Healthy Nuclei (%): 47%
  Population Membrane Permeable-Phenotype (%): 23%
  Population Pyknosed Nuclei (%): 26%
  Population Tubulin-Different-Phenotype (%): 34%
  Total Cell Count: 111
Fibroblast; [6]
  Population Healthy Nuclei (%): 84%
  Population Pyknosed Nuclei (%): 5%
  Population Tubulin-Different-Phenotype (%): 31%
  Total Cell Count: 68
Fibroblast; [7]
  Population Apoptotic (%): 60%
  Population Healthy Nuclei (%): 52%
  Population Membrane Permeable-Phenotype (%): 35%
  Population Mitotic Cells (%): 40%
  Population Pyknosed Nuclei (%): 22%
  Total Cell Count: 129
Fibroblast; [8]
  Population Healthy Nuclei (%): 86%
  Population Pyknosed Nuclei (%): 7%
  Population Tubulin-Different-Phenotype (%): 15%
  Total Cell Count: 86
Fibroblast; [9]
  Population Apoptotic (%): 63%
  Population Healthy Nuclei (%): 45%
  Population Membrane Permeable-Phenotype (%): 15%
  Population Pyknosed Nuclei (%): 22%
  Total Cell Count: 96
Fibroblast; [10]
  Population Apoptotic (%): 100%
  Population Healthy Nuclei (%): 73%
  Population Membrane Permeable-Phenotype (%): 22%
  Population Mitotic Cells (%): 0%
  Population Pyknosed Nuclei (%): 1%
  Total Cell Count: 81
Fibroblast; [11]
  Population Apoptotic (%): 35%
  Population Healthy Nuclei (%): 59%
  Population Membrane Permeable-Phenotype (%): 26%
  Population Mitotic Cells (%): 64%
  Population Pyknosed Nuclei (%): 12%
  Population Tubulin-Different-Phenotype (%): 31%
  Total Cell Count: 130
Fibroblast; [12]
  Population Healthy Nuclei (%): 76%
  Population Membrane Permeable-Phenotype (%): 18%
  Population Mitotic Cells (%): 0%
  Population Pyknosed Nuclei (%): 0%
  Population Tubulin-Different-Phenotype (%): 24%
  Total Cell Count: 118
HEK-293T; [1]
  Population Apoptotic (%): 45%
  Population Healthy Nuclei (%): 23%
  Population Mitochondria Different-Phenotype (%): 76%
  Population Mitotic Cells (%): 54%
  Population Pyknosed Nuclei (%): 60%
  Total Cell Count: 175
HEK-293T; [2]
  Population Apoptotic (%): 9%
  Population Healthy Nuclei (%): 50%
  Population Mitotic Cells (%): 90%
  Population Pyknosed Nuclei (%): 43%
  Total Cell Count: 229
HEK-293T; [3]
  Population Apoptotic (%): 40%
  Population Healthy Nuclei (%): 32%
  Population Mitochondria Different-Phenotype (%): 84%
  Population Mitotic Cells (%): 60%
  Population Pyknosed Nuclei (%): 57%
  Total Cell Count: 230
HEK-293T; [4]
  Population Apoptotic (%): 9%
  Population Healthy Nuclei (%): 45%
  Population Mitotic Cells (%): 90%
  Population Pyknosed Nuclei (%): 50%
  Total Cell Count: 271
HEK-293T; [5]
  Population Healthy Nuclei (%): 21%
  Population Mitochondria Different-Phenotype (%): 41%
  Population Normal (%): 80%
  Population Pyknosed Nuclei (%): 60%
  Total Cell Count: 175
HEK-293T; [6]
  Population Apoptotic (%): 10%
  Population Healthy Nuclei (%): 66%
  Population Mitotic Cells (%): 89%
  Population Pyknosed Nuclei (%): 28%
  Total Cell Count: 294
HEK-293T; [7]
  Population Healthy Nuclei (%): 45%
  Population Hoechst High Intensity Objects (%): 14%
  Population Mitotic Cells (%): 51%
  Population Normal (%): 85%
  Population Pyknosed Nuclei (%): 45%
  Total Cell Count: 250
HEK-293T; [8]
  Population Apoptotic (%): 7%
  Population Healthy Nuclei (%): 71%
  Population Mitotic Cells (%): 92%
  Population Pyknosed Nuclei (%): 23%
  Total Cell Count: 374
HEK-293T; [9]
  Population Healthy Nuclei (%): 32%
  Population Hoechst High Intensity Objects (%): 25%
  Population Mitochondria Different-Phenotype (%): 26%
  Population Mitotic Cells (%): 51%
  Population Normal (%): 74%
  Population Pyknosed Nuclei (%): 46%
  Total Cell Count: 212
HEK-293T; [10]
  Population Apoptotic (%): 9%
  Population Healthy Nuclei (%): 82%
  Population Mitotic Cells (%): 90%
  Population Pyknosed Nuclei (%): 11%
  Total Cell Count: 546
HEK-293T; [11]
  Population Apoptotic (%): 40%
  Population Healthy Nuclei (%): 62%
  Population Mitochondria Different-Phenotype (%): 22%
  Population Mitotic Cells (%): 60%
  Population Pyknosed Nuclei (%): 27%
  Total Cell Count: 327
HEK-293T; [12]
  Population Apoptotic (%): 18%
  Population Healthy Nuclei (%): 85%
  Population Mitochondria Different-Phenotype (%): 4%
  Population Mitotic Cells (%): 82%
  Population Pyknosed Nuclei (%): 8%
  Total Cell Count: 620
U2OS; [1]
  Population Healthy Nuclei (%): 77%
  Population Pyknosed Nuclei (%): 10%
  Population Tubulin-Different-Phenotype (%): 9%
  Total Cell Count: 216
U2OS; [2]
  Population Healthy Nuclei (%): 82%
  Population Pyknosed Nuclei (%): 5%
  Population Tubulin-Different-Phenotype (%): 34%
  Total Cell Count: 70
U2OS; [3]
  Population Healthy Nuclei (%): 78%
  Population Pyknosed Nuclei (%): 11%
  Population Tubulin-Different-Phenotype (%): 9%
  Total Cell Count: 148
U2OS; [4]
  Population Healthy Nuclei (%): 86%
  Population Tubulin-Different-Phenotype (%): 11%
  Total Cell Count: 62
U2OS; [5]
  Population Healthy Nuclei (%): 82%
  Population Pyknosed Nuclei (%): 9%
  Population Tubulin-Different-Phenotype (%): 9%
  Total Cell Count: 218
U2OS; [6]
  Population Healthy Nuclei (%): 84%
  Population Pyknosed Nuclei (%): 5%
  Population Tubulin-Different-Phenotype (%): 31%
  Total Cell Count: 68
U2OS; [7]
  Population Healthy Nuclei (%): 80%
  Population Pyknosed Nuclei (%): 10%
  Total Cell Count: 174
U2OS; [8]
  Population Healthy Nuclei (%): 86%
  Population Pyknosed Nuclei (%): 7%
  Population Tubulin-Different-Phenotype (%): 15%
  Total Cell Count: 86
U2OS; [9]
  Population Healthy Nuclei (%): 87%
  Population Pyknosed Nuclei (%): 7%
  Total Cell Count: 229
U2OS; [10]
  Population Healthy Nuclei (%): 92%
  Population Tubulin-Different-Phenotype (%): 31%
  Total Cell Count: 80
U2OS; [11]
  Population Healthy Nuclei (%): 84%
  Population Pyknosed Nuclei (%): 8%
  Population Tubulin-Different-Phenotype (%): 5%
  Total Cell Count: 251
U2OS; [12]
  Population Healthy Nuclei (%): 85%
  Population Pyknosed Nuclei (%): 6%
  Population Tubulin-Different-Phenotype (%): 15%
  Total Cell Count: 131
